Assay results as given in ChEMBL document CHEMBL1944596, “7,8-dichloro-1-oxo-β-carbolines as a versatile scaffold for the development of potent and selective kinase inhibitors with unusual binding modes” (J Med Chem, 2012).

Experiments:
[1] = target: T1, Cyclin-G-associated kinase (Homo sapiens) (UniProt O14976); assay: Binding affinity to GAK assessed as change in thermal denaturation at 10 uM by thermal stability shift assay
T1 sequence (whole entry): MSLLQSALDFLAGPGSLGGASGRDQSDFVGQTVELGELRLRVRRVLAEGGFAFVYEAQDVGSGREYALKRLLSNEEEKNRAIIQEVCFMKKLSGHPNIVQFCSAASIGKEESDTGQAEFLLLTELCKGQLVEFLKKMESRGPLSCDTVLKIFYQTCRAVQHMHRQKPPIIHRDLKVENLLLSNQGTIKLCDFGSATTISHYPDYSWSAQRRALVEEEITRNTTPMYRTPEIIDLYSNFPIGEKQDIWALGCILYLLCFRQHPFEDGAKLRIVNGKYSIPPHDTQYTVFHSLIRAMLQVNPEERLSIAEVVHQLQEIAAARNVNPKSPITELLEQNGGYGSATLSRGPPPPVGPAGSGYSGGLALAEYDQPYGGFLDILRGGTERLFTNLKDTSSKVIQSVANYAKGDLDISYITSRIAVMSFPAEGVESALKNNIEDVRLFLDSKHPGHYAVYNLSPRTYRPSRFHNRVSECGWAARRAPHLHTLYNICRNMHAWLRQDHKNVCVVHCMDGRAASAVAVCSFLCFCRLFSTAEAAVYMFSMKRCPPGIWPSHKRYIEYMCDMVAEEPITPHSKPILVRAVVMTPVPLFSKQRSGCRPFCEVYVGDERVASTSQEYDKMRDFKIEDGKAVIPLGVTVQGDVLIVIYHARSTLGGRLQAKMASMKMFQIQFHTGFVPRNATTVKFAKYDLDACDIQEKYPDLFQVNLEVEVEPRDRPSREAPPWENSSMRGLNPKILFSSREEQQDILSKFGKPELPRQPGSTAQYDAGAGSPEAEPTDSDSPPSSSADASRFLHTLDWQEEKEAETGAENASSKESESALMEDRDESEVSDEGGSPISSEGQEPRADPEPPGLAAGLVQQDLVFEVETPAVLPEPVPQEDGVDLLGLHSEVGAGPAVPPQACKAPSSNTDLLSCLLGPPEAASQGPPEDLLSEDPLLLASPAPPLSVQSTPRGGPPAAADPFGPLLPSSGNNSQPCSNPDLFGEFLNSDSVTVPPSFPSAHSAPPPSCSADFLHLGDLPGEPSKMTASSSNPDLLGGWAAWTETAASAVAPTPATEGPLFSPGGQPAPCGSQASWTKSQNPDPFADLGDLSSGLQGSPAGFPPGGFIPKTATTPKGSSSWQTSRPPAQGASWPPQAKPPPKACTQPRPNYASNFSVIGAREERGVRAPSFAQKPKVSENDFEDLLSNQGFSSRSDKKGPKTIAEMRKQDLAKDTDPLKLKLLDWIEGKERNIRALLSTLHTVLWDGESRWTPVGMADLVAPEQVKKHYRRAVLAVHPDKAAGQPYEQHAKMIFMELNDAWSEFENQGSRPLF
In short: (§1)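 Each compound was screened across a kinase panel by thermal stability shift assay. The read-out was the shift in protein melting temperature (ΔTm, in °C) relative to the unliganded kinase. A ΔTm of 4.0 °C served as the hit cutoff.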

[2] = target: Serine/threonine-protein kinase pim-2 (Homo sapiens, UniProt Q9P1W9); assay: Binding affinity to PIM2 assessed as change in thermal denaturation at 10 uM by thermal stability shift assay; in short: as §1
Chain of Serine/threonine-protein kinase pim-2 (Q9P1W9 whole entry, looked up): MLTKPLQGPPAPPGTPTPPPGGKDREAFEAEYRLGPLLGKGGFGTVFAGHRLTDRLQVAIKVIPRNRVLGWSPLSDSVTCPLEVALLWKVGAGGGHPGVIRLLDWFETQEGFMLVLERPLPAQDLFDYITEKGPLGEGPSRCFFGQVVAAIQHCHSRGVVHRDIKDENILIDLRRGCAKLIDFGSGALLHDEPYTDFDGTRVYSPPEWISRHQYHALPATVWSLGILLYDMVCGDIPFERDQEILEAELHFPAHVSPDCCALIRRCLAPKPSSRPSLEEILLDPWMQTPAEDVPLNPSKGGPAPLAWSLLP

[3] = target: T2, Serine/threonine-protein kinase 17A (Homo sapiens) (UniProt Q9UEE5); assay: Binding affinity to DRAK1 assessed as change in thermal denaturation at 10 uM by thermal stability shift assay; in short: as §1
T2 sequence (whole entry): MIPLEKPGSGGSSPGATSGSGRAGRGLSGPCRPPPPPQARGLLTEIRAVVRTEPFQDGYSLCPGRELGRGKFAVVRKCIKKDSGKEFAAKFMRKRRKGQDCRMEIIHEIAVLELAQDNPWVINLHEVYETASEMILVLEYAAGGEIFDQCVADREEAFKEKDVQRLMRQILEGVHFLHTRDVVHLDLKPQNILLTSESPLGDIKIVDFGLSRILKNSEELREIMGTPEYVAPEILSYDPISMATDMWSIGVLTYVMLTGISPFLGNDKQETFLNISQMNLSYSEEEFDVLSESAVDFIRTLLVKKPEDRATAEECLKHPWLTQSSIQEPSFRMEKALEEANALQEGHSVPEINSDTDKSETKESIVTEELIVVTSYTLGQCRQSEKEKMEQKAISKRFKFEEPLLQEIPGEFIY

[4] = target: T3, Serine/threonine-protein kinase 17B (Homo sapiens) (UniProt O94768); assay: Binding affinity to DRAK2 assessed as change in thermal denaturation at 10 uM by thermal stability shift assay; in short: as §1
T3 sequence (whole entry): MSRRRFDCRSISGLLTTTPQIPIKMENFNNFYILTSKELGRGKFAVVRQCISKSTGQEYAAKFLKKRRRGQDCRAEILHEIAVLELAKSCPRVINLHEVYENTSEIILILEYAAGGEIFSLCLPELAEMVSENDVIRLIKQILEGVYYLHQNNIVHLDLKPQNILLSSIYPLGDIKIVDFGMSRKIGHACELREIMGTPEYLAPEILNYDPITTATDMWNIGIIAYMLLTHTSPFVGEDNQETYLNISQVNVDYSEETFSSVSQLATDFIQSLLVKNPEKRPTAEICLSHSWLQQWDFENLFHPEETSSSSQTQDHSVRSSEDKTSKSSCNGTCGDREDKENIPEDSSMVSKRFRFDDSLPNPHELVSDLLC

[5] = target: Dual specificity protein kinase CLK4 (Homo sapiens) (UniProt Q9HAZ1); assay: Binding affinity to CLK4 assessed as change in thermal denaturation at 10 uM by thermal stability shift assay; in short: as §1
Chain of Dual specificity protein kinase CLK4 (Homo sapiens) (Q9HAZ1 whole entry, looked up): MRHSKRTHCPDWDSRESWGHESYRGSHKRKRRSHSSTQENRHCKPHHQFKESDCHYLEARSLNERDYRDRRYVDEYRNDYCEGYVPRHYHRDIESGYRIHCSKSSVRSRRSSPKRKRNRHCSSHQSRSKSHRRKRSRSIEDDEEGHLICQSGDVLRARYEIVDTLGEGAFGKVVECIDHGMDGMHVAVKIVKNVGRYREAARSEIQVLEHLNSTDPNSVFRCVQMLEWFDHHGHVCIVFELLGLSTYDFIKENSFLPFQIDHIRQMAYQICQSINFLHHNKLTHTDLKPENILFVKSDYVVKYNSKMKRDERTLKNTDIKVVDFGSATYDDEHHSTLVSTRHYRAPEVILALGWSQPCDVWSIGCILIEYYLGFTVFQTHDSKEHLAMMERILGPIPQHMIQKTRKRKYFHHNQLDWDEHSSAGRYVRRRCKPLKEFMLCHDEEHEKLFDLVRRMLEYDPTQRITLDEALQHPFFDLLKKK

| Structure (SMILES) | ΔTm [1] [°C] | ΔTm [2] [°C] | ΔTm [3] [°C] | ΔTm [4] [°C] | ΔTm [5] [°C] |
| --- | --- | --- | --- | --- | --- |
| Cn1c2c(Cl)c(Cl)ccc2c2cc(N)[nH]c(=O)c21 | 4.3 | 3 | 6.9 | 3 | 2.1 |
| CC(=O)NCC1c2c(n(C)c3c(Cl)c(Cl)ccc23)C(=O)NC1(C)C (racemic) | 0.5 | 0.7 | 0.9 | 1.6 | 1.4 |
| CCN1CCC2(CC1)NC(=O)c1c(c3ccc(Cl)c(Cl)c3n1C)C2C#N (racemic) | 0.9 | 3.9 | 1.6 | 1.1 | 1.8 |
| Cn1c2c(c3ccc(Cl)c(Cl)c31)C(C#N)C1(CCN(C(=O)OC(C)(C)C)CC1)NC2=O (racemic) | -0.2 | -0.2 | 0.6 | 0 | 0 |
| CN1CCC2(CC1)NC(=O)c1c(c3ccc(Cl)c(Cl)c3n1C)C2C#N (racemic) | 0.8 | 5.2 | 2.7 | 1.2 | 2.1 |
| CCC1(CC)NC(=O)c2c(c3ccc(Cl)c(Cl)c3n2C)C1C#N (stereo not given) | 1.2 | 2 | 2.6 | 2.9 | 2.8 |
| Cn1c2c(Cl)c(Cl)ccc2c2cc[nH]c(=O)c21 | 3.3 | 2.9 | 6.2 | 3.6 | 3.2 |
| N#CC1c2c([nH]c3c(Cl)c(Cl)ccc23)C(=O)NC12CCCCC2 (racemic) | 2.8 | 1.4 | 2.2 | 2.3 | 5.7 |
| Cn1c2c(c3ccc(Cl)c(Cl)c31)C(C#N)C1(CCOCC1)NC2=O (stereo not given) | 1.3 | 2.2 | 2.7 | 1.7 | 2.8 |
| Cn1c2c(c3ccc(Cl)c(Cl)c31)C(C#N)C1(CCCC1)NC2=O (stereo not given) | 1.2 | 1.6 | 2 | 2.6 | 3.3 |
| CC1(C)NC(=O)c2[nH]c3c(Cl)c(Cl)ccc3c2C1C#N (stereo not given) | 2.5 | 2.3 | 3 | 2.1 | 4.9 |
| Cn1c2c(c3ccccc31)C(C#N)C(C)(C)NC2=O (stereo not given) | 0 | -0.2 | 0.5 | 0.3 | 1.4 |
| Cn1c2c(Cl)c(Cl)ccc2c2cn[nH]c(=O)c21 | 1.6 | 1.6 | 3.5 | 2.2 | 0.9 |
| Cn1c2c(c3ccc(Cl)c(Cl)c31)C(C#N)C(C)(C)NC2=O (stereo not given) | 2.8 | 3.6 | 5.8 | 4.8 | 4.3 |
| Cn1c2c(c3ccc(Cl)c(Cl)c31)C(CN)C(C)(C)NC2=O (racemic) | 0.7 | 3.2 | 7.5 | 6.4 | 2.8 |
| Cn1c2c(c3ccc(Cl)c(Cl)c31)C(C#N)C1(CCNCC1)NC2=O (racemic) | 1.4 | 6.5 | 4.3 | 3.4 | 4.6 |
